Measurements reported in ChEMBL document CHEMBL3259660, “Haloemodin as novel antibacterial agent inhibiting DNA gyrase and bacterial topoisomerase I” (J Med Chem, 2014).
≈ marks a conversion by molar mass, not a printed value. Calls of active or inactive are those of the source. The rule behind the calls is not given here.

Key:
Pseudomonas aeruginosa [1] = test: Antibacterial activity against Pseudomonas aeruginosa ATCC 27853 assessed as growth inhibition by agar dilution assay; format: functional
How it was run: (§1)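 Agar dilution MIC per CLSI (aerobic and anaerobic methods); compounds dissolved in DMSO, reference antibiotics in sterile water. MIC taken as lowest concentration with no visible growth; determined at least twice on separate days, higher value reported. Clinical isolate ranges summarized as MIC50/MIC90.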

[2] = test system: Brevibacillus laterosporus; test: Antibacterial activity against Brevibacillus laterosporus ATCC 64 assessed as growth inhibition by agar dilution assay; format: functional
[3] = Cytotoxicity against CHL cells assessed as cell viability after 24 hrs by MTT assay; format: cell-based, Cricetulus griseus; details: chinese hamster
How it was run: (§2)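 CHL fibroblasts seeded at about 5 × 10^4 cells/mL, incubated overnight at 37 °C, 5% CO2, then exposed to compound at different concentrations for 24 h. Viability read by MTT, absorbance at 570 nm, relative to cells in medium alone (100%). Triplicate.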

Escherichia coli = test: Antibacterial activity against Escherichia coli ATCC 25922 assessed as growth inhibition by agar dilution assay; format: functional; how it was run: as §1
Staphylococcus aureus [4] = test: Antibacterial activity against Staphylococcus aureus ATCC 29213 assessed as growth inhibition by agar dilution assay; format: functional; how it was run: as §1
Staphylococcus aureus [5] = test: microbe, parasite or virus in culture; format: functional; details: ATCC 6538
Bacillus cereus = test: Antibacterial activity against Bacillus cereus ATCC 10231 assessed as growth inhibition by agar dilution assay; format: functional
[6] = Cytotoxicity against CHL cells assessed as cell viability at 0.256 mg/ml after 24 hrs by MTT assay; format: cell-based, Cricetulus griseus; details: chinese hamster, read-out: Activity; how it was run: as §2
Bacteroides fragilis [7] = test: Antibacterial activity against Bacteroides fragilis assessed as growth inhibition by agar dilution assay; format: functional; how it was run: as §1
Bacteroides fragilis [8] = test: Antibacterial activity against Bacteroides fragilis ATCC 25285 assessed as growth inhibition by agar dilution assay; format: functional; how it was run: as §1
[9] = test system: Staphylococcus epidermidis; test: Antibacterial activity against methicillin-sensitive Staphylococcus epidermidis assessed as growth inhibition by agar dilution assay; format: functional; how it was run: as §1
[10] = test system: Staphylococcus epidermidis; test: Antibacterial activity against methicillin-resistant Staphylococcus epidermidis assessed as growth inhibition by agar dilution assay; format: functional
How it was run: (§3)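 CLSI agar dilution MIC against aerobic and anaerobic strains. Test compounds were dissolved in DMSO and reference antibiotics in sterile water. MIC was taken as the lowest concentration showing no bacterial growth. Each MIC was determined at least twice on separate days, and the higher value was reported. E. coli PQ 37 was cultured in LA medium.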

Staphylococcus aureus [11] = test: Antibacterial activity against methicillin-resistant Staphylococcus aureus assessed as growth inhibition by agar dilution assay; format: functional; how it was run: as §3
Staphylococcus aureus [12] = test: Antibacterial activity against methicillin-sensitive Staphylococcus aureus assessed as growth inhibition by agar dilution assay; format: functional; how it was run: as §1
Pseudomonas aeruginosa [13] = test: Antibacterial activity against Pseudomonas aeruginosa assessed as growth inhibition by agar dilution assay; format: functional; how it was run: as §3
Streptococcus pneumoniae [14] = test: Antibacterial activity against Streptococcus pneumoniae ATCC 49619 assessed as growth inhibition by agar dilution assay; format: functional; how it was run: as §1
Streptococcus pneumoniae [15] = test: Antibacterial activity against Streptococcus pneumoniae assessed as growth inhibition by agar dilution assay; format: functional; how it was run: as §1
Staphylococcus aureus [16] = test: In vivo antibacterial activity against Staphylococcus aureus in New zealand rabbit keratitis model assessed as suppression of conjuctival congestion, conjuctival chemosis, infiltration, operative ulcer area and depth at 3 mg/ml administered topically every 4 hrs for four doses every day for 10 days starting 24 hrs post-infection by slit lamp biomicroscopy; format: functional, organism-based
How it was run: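 NZW rabbits (2.0−3.0 kg), anesthetized with iv sodium pentobarbital 30 mg/kg, given intracorneal S. aureus (about 7.5 × 10^6 CFU) from an overnight LB culture. Starting 24 h post-infection, 30 μL drops applied topically per eye every 4 h, four doses daily (8 a.m.–8 p.m.), for 10 days, masked. Test compound in PEG–water (1:1). Slit-lamp biomicroscopy before and after.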

Row | MIC (Pseudomonas aeruginosa [1]) [µg/mL] | MIC [2] [µg/mL] | MIC (Escherichia coli) [µg/mL] | MIC (Staphylococcus aureus [4]) [µg/mL] | MIC (Staphylococcus aureus [5]) [µg/mL] | MIC (Bacillus cereus) [µg/mL] | Compound | viability at 24 h, 0.256 mg/ml [6] [%] | other results
1 | > 256 | 8 (≈ 18.7 µM) | > 256 | 16 (≈ 37.4 µM) | 8 (≈ 18.7 µM) | 8 (≈ 18.7 µM) | Cc1cc(O)c2c(c1)C(=O)c1c(Br)c(O)c(Br)c(O)c1C2=O | > 75 | IC90 at 24 h [3]: 128 µg/mL (≈ 299 µM)
2 | > 256 | 32 (≈ 74.3 µM) | > 256 | 64 (≈ 149 µM) | 32 (≈ 74.3 µM) | 32 (≈ 74.3 µM) | Cc1cc(O)c2c(c1)C(=O)c1c(Cl)c(O)c(I)c(O)c1C2=O | > 75 | 
3 | > 256 | 8 (≈ 12.3 µM) | > 256 | 16 (≈ 24.7 µM) | 8 (≈ 12.3 µM) | 8 (≈ 12.3 µM) | Cc1cc2c(c(O)c1I)C(=O)c1c(O)c(I)c(O)c(I)c1C2=O | > 75 | IC90 at 24 h [3]: 128 µg/mL (≈ 198 µM)
4 | > 256 | 16 (≈ 40.4 µM) | > 256 | 32 (≈ 80.8 µM) | 16 (≈ 40.4 µM) | 16 (≈ 40.4 µM) | Cc1cc(O)c2c(c1)C(=O)c1cc(O)c(I)c(O)c1C2=O | > 75 | 

Further lines, the compound ahead of its results:

Row | Compound | MIC (Pseudomonas aeruginosa [1]) [µg/mL] | MIC [2] [µg/mL] | MIC (Escherichia coli) [µg/mL] | MIC (Staphylococcus aureus [4]) [µg/mL] | MIC (Staphylococcus aureus [5]) [µg/mL] | MIC (Bacillus cereus) [µg/mL] | viability at 24 h, 0.256 mg/ml [6] [%] | other results
5 | CN[C@H](CC(C)C)C(=O)N[C@H]1C(=O)N[C@@H](CC(N)=O)C(=O)N[C@H]2C(=O)N[C@H]3C(=O)N[C@H](C(=O)N[C@H](C(=O)O)c4cc(O)cc(O)c4-c4cc3ccc4O)[C@H](O)c3ccc(c(Cl)c3)Oc3cc2cc(c3O[C@@H]2O[C@H](CO)[C@@H](O)[C@H](O)[C@H]2O[C@H]2C[C@](C)(N)[C@H](O)[C@H](C)O2)Oc2ccc(cc2Cl)[C@H]1O.Cl [VANCOMYCIN HYDROCHLORIDE] |  | 2 |  |  |  | 2 |  | 
6 | Cc1c(Cl)c(O)c2c(c1Cl)C(=O)c1c(Cl)c(O)cc(O)c1C2=O | > 256 | 8 (≈ 21.4 µM) | > 256 | 16 (≈ 42.8 µM) | 8 (≈ 21.4 µM) | 8 (≈ 21.4 µM) | > 75 | IC90 at 24 h [3]: 256 µg/mL (≈ 685 µM)
7 | CCC[C@@H]1C[C@@H](C(=O)N[C@@H]([C@H]2O[C@H](SC)[C@H](OP(=O)(O)O)[C@@H](O)[C@H]2O)[C@H](C)Cl)N(C)C1 [CLINDAMYCIN PHOSPHATE] |  |  |  |  |  |  |  | MIC (Bacteroides fragilis [7]): 0.03 µg/mL; MIC (Bacteroides fragilis [8]): 0.5 µg/mL
8 | CO[C@@]1(NC(=O)Cc2cccs2)C(=O)N2C(C(=O)[O-])=C(COC(N)=O)CS[C@@H]21.[Na+] [CEFOXITIN SODIUM] |  |  |  | 2 |  |  |  | MIC [9]: 1 µg/mL; MIC [10]: 128 µg/mL; MIC (Staphylococcus aureus [11]): 128 µg/mL; MIC (Staphylococcus aureus [12]): 0.5 µg/mL
9 | CCN1CCN(C(=O)N[C@@H](C(=O)N[C@@H]2C(=O)N3[C@@H]2SC(C)(C)[C@@H]3C(=O)[O-])c2ccccc2)C(=O)C1=O.[Na+] [PIPERACILLIN SODIUM] | 4 |  | 4 |  |  |  |  | MIC (Pseudomonas aeruginosa [13]): 2 µg/mL
10 | CC1(C)S[C@@H]2[C@H](NC(=O)Cc3ccccc3)C(=O)N2[C@H]1C(=O)[O-].[Na+] [PENICILLIN G SODIUM] |  |  |  |  |  |  |  | MIC (Streptococcus pneumoniae [14]): 0.25 µg/mL; MIC (Streptococcus pneumoniae [15]): 8 µg/mL
11 | CC1COc2c(N3CCN(C)CC3)c(F)cc3c(=O)c(C(=O)O)cn1c23 (stereo not drawn) |  |  |  |  |  |  |  | inhibition (Staphylococcus aureus [16]): Active
